Assay results of several laboratories.
Lines come from different studies, so protocols differ.
Cell line: HeLa
Read-out: cell growth or viability
Technique: MTT

COC(=O)COc1c(Cc2cc(C(C)(C)CC(C)(C)C)cc(-n3nc4ccccc4n3)c2OCC(=O)OC)cc(C(C)(C)CC(C)(C)C)cc1-n1nc2ccccc2n1 — GI50: 8.12 µM
O=c1c(C=NNC(=S)Nc2ccccc2)coc2ccccc12 — IC50 (48 h): 91.9 µM
Cc1cccc(/C=C/C(=O)Nc2cc(-c3ccnc(N4CCOCC4)c3)ccn2)c1 — inhibition (5 µM): 72%
C=C(COCc1ccc(OC)cc1)[C@@H]1CC[C@@H](C)C[C@H]1OCc1ccc(OC)cc1 — inhibition (30 µM; 72 h): 60.6%
O=C(Nc1cccc([N+](=O)[O-])c1)c1cccs1 — IC50: 282 µM
Cc1cc(NC(=O)C=Cc2ccccc2)cc(-c2ccnc(N3CCOCC3)c2)c1 — inhibition (5 µM): 16.2%
C=C(COCc1ccc(F)cc1)[C@@H]1CC[C@@H](C)C[C@H]1OCc1ccc(F)cc1 — inhibition (10 µM; 72 h): 32.8%
O=C(C=Cc1ccc(F)cc1)Nc1cc(-c2ccnc(N3CCC(O)CC3)c2)ccn1 — inhibition (5 µM): 67.2%
COc1cccc2c1C(=O)c1c(O)c3c(c(O)c1C2=O)C[C@@](O)(C(=O)CO)C[C@@H]3O[C@H]1C[C@H](N)[C@H](O)[C@H](C)O1 — GI50: 4.21 µM
COc1ccc(COC[C@@](O)(CNCc2ccc(F)cc2)[C@@H]2CC[C@@H](C)C[C@H]2OCc2ccc(OC)cc2)cc1 — inhibition (30 µM; 72 h): 99.1%
O=C(C=Cc1ccccc1)Nc1cc(-c2ccnc(N3CCC(O)CC3)c2)ccn1 — IC50 (72 h): 0.0741 µM
C[C@H](CCC(=O)O)[C@H]1CC[C@H]2[C@@H]3CC[C@@H]4C[C@H](O)CC[C@]4(C)[C@H]3CC[C@]12C — IC50 (72 h): 56 µM
C[C@@H]1CC[C@@H]([C@@](C)(O)Cn2cnc3ccccc32)[C@H](OCc2ccccc2)C1 — inhibition (30 µM; 72 h): 86.3%
O=C(Nc1cccc([N+](=O)[O-])c1)c1ccco1 — IC50: 637 µM
O=C(CCc1ccccc1)Nc1cc(-c2ccnc(N3CCC(O)CC3)c2)ccn1 — inhibition (5 µM): 82.9%
COc1ccc(COC[C@@](O)(CNCc2ccccc2)[C@@H]2CC[C@@H](C)C[C@H]2OCc2ccc(OC)cc2)cc1 — inhibition (30 µM; 72 h): 97.4%
O=C(C=Cc1ccccc1)Nc1cccc(-c2ccnc(N3CCC(CO)CC3)c2)c1 — inhibition (5 µM): 73.1%
[NH2][Pt]([NH2])([Cl])[Cl] — IC50 (72 h): 6.8 µM
